Measurements reported in publication PMC2289653 (The Journal of Cell Biology, 1992).

How the values were obtained:
[1] = test system: plasma membrane-enriched fractions (P100) from vole cells; membrane-bound src receptor; experiment: In vitro membrane binding of in vitro translated src proteins; details: for decrease in membrane-binding capacity versus wild type: P100 membranes from normal vole cells, average of three experiments, Fig. 5
myristyl transferase = experiment: Efficiency of myristylation on translation in reticulocyte lysate; format: biochemical; details: rabbit reticulocyte lysate; densitometry; normalized to pp60v-src = 1; Table II
Summary of the method: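 Constructs translated in rabbit reticulocyte lysate for 90 min at 30°C, with either 0.4 µCi/µl [35S]methionine or 0.7 µCi/µl [3H]myristic acid. Products resolved by SDS gel; myristate-to-methionine incorporation ratio expressed relative to wild-type.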

[2] = test system: pp60v-src binding to plasma membranes (src receptor); experiment: Competition of pp60v-src membrane binding by peptides or polypeptides; set-up: species or system vole
Summary of the method: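 1T cell P100 membranes incubated with [35S]methionine-labelled, reticulocyte-lysate-translated protein plus increasing myristylated N-terminal peptides, including Lys→Asn or Arg variants. Nonmyristylated peptide served as control. Incubation 30 min at 20°C, then ultracentrifugation at 100,000 g. Gel slices counted by scintillation. Pellet without membranes subtracted; binding to untreated membranes normalised to 100%.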

[3] = test system: kin-src binding to plasma membranes (src receptor); experiment: Competition of kin-src membrane binding by peptides or polypeptides; set-up: species or system vole
Summary of the method: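 [35S]methionine-labelled chimera translated in rabbit reticulocyte lysate (90 min, 30°C; Triton X-100 0.075% final), then incubated 30 min at 20°C with 1T cell P100 membranes with increasing myristylated peptide. Also tested: 8-mer at 92 µM, 15-mer at 58 µM, or in vitro translated competitor polypeptide. Pellets at 100,000 g; gel slices counted. Pellet without membranes subtracted; untreated membranes set to 100%.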

[4] = test system: del 15-263 binding to vole cell membranes (P100); experiment: Competition of del 15-263 membrane binding by MGYsrc peptide
Summary of the method: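 In vitro translated [35S]methionine-labelled deletion mutant (rabbit reticulocyte lysate) incubated with vole P100 membranes with increasing myristylated src peptide. Binding quantitated by gel slice scintillation counting, pellet without membranes subtracted, untreated membranes set to 100%. In parallel, membranes were incubated 15 min at 20°C with 4 × 10^5 c.p.m. 125I-peptide, then 15 min with BS3 crosslinker, in the presence of increasing unlabelled peptide. After 100,000 g reisolation, SDS gel, and gamma counting of the excised band.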

[5] = test system: pp60v-src binding to plasma membranes (src receptor); details: previous experiments; ref Resh, 1989; cited from earlier work
NIH3T3 cells [6] = experiment: Transformation: morphology and growth in soft agar; format: cell-based
Summary of the method: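 NIH3T3 cells transduced with PLJ retroviral vector carrying src or chimera, or with vector alone. G418-resistant clones expanded, then morphology examined by phase-contrast microscopy. Growth in soft agar scored +/− per clone.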

NIH3T3 cells [7] = experiment: Subcellular fractionation and immunofluorescence of G418-resistant NIH3T3 clones; format: cell-based; details: for Percent association with cell fraction P1 / Percent association with cell fraction P100: percentage of total src kinase activity; for Percent association with cell fraction P1: 1,000-g pellet; for Percent association with cell fraction P100: 100,000-g pellet
Summary of the method: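 G418-resistant NIH3T3 clones (retroviral transfer) labelled 1 h with 50 µCi/ml [35S]methionine. Cells lysed by hypotonic Dounce homogenisation and spun into a 1,000 g pellet (P1), a 100,000 g pellet (P100) and S100. Fractions adjusted to kinase buffer, immunoprecipitated with anti-p60 serum, and subjected to in vitro kinase assay. Analysed by SDS-PAGE and scintillation counting; each fraction given as percent of total kinase activity.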

[8] = peptide at 340 μM, 1T cell P100 membranes, Fig. 2

Question: For “v-src N9: mutant of v-src in which lysine 9 has been converted to asparagine”, which “decrease in membrane-binding capacity versus wild type” value (“decrease” for short) [1] is on record?
Answer: 45%

Question: And the “Relative incorporation [3H]myristate/[35S]methionine” value (“Relative incorporation” for short) (myristyl transferase)?
Answer: 0.98

Question: What does the source list for GSSKSKPKDPSY [GYsrc]?
Answer: inhibition of pp60v-src membrane binding [2, 8]: 10-20%; inhibition of kin-src membrane binding [3, 8]: 10-20%

Question: Which “effect on the binding of kin-src” value ([3]; data not shown) does the source give for “GQ1WTTPLY [myristylated gag peptide, reference compound]” here?
Answer: did not have a significant effect

Question: For GSSKSKPKDPSY [MGYsrc], which “inhibition of binding of the del 15-263 polypeptide” value ([4]; increasing MGYsrc, vole cell P100 membranes, Fig. 6) is on record?
Answer: 80-90%

Question: What about the Ki ([4]; read-out: Ki for membrane binding of del 15-263, vole P100 membranes, Fig. 7) of the same substance?
Answer: 35 µM

Question: What about the “maximum inhibition of pp60v-src binding” value ([2]; competition never complete, on average, Figs. 2 and 4) of the same substance?
Answer: 50-60%

Question: And the “kin-src polypeptide released from the membrane by MGYsrc” value ([3]; from the shape of the binding curve in Fig. 2)?
Answer: ~75%

Question: With GNAAAAKKY [8 mer] as the substance, how does the “inhibition of pp60v-src binding” value [5] read?
Answer: failed to detect inhibition

Question: And the “inhibition of membrane binding of kin-src” value ([3]; peptide at 92 μM)?
Answer: 35%

Question: With “v-src N5: mutant of v-src in which lysine 5 has been converted to asparagine” as the substance, how does the “decrease” value [1] read?
Answer: 30%

Question: What about the “Relative incorporation” value (myristyl transferase) of the same substance?
Answer: 0.99

Question: For “pp60v-src: protein product of the v-src gene of Rous sarcoma virus; NH2 terminus M G S S K S K P K D P S Q R”, which “ratio of src protein in the pellet fraction +Mbs/-Mbs” value ([1]; 1T membranes (P100), 30 min at 20°C, average of four experiments, Fig. 1) is on record?
Answer: 3.2

Question: And the “morphology of expressing cells” value (NIH3T3 cells [6]; G418-resistant clonal populations, phase contrast, Fig. 3)?
Answer: fully transformed

Question: And the “growth in soft agar” value (NIH3T3 cells [6]; G418-resistant clones, Table III prints + for all four clones of each)?
Answer: capable of growth in soft agar

Question: And the “competition of radiolabeled kin-src binding by polypeptide” value ([3]; equimolar or submolar concentrations of in vitro translated polypeptide, data not shown)?
Answer: readily com- peted

Question: What about the “Percent association with cell fraction P1” value (NIH3T3 cells [7]; clone 1) of the same substance?
Answer: 43%

Question: What about the “Percent association with cell fraction P100” value (NIH3T3 cells [7]; clone 1) of the same substance?
Answer: 47%

Question: What about the “Percent association with cell fraction P1” value (NIH3T3 cells [7]; clone 2) of the same substance?
Answer: 32%

Question: What about the “Percent association with cell fraction P100” value (NIH3T3 cells [7]; clone 2) of the same substance?
Answer: 61%

Question: What about the “Percent association with cell fraction P1” value (NIH3T3 cells [7]; clone 3) of the same substance?
Answer: 17%

Question: And the “Percent association with cell fraction P100” value (NIH3T3 cells [7]; clone 3)?
Answer: 67%

Question: What about the “Percent association with cell fraction P1” value (NIH3T3 cells [7]; clone 4) of the same substance?
Answer: 34%

Question: What about the “Percent association with cell fraction P100” value (NIH3T3 cells [7]; clone 4) of the same substance?
Answer: 57%

Question: And the “polypeptide membrane associated in vivo” value (NIH3T3 cells [7]; hypotonic lysis and differential centrifugation, Table III)?
Answer: 80-90%

Question: And the “subcellular localization in vivo” value (NIH3T3 cells [7]; indirect immunofluorescence and cellular fractionation)?
Answer: punctate membrane staining

Question: With “v-src N5+9: mutant of v-src in which both lysines 5 and 9 were converted to asparagine” as the substance, how does the “decrease” value [1] read?
Answer: ~ 60%

Question: And the “Relative incorporation” value (myristyl transferase)?
Answer: 0.93
